What was measured:
[1] = test system: Penicillium digitatum; assay: Fungicidal activity against Penicillium digitatum infected Valenica oranges assessed as fruit weight loss at 600 mg/L treated for 1 min at 20 degC postharvest at 20 hr after fungal conidial inoculation measured after 21 days of storage at 17 degC in presence of 1% SBC (water Rvb = 11.20%); type: functional
[2] = test system: Penicillium digitatum; assay: Fungicidal activity against Penicillium digitatum infected Valenica oranges assessed as fruit weight loss at 600 mg/L treated for 1 min at 20 degC postharvest at 20 hr after fungal conidial inoculation measured after 14 days of storage at 17 degC in presence of 2% SBC (water Rvb = 8.02%); type: functional
[3] = test system: Penicillium digitatum; assay: Fungicidal activity against Penicillium digitatum infected Valenica oranges assessed as fruit weight loss at 400 mg/L treated for 1 min at 40 degC postharvest at 20 hr after fungal conidial inoculation measured after 7 days of storage at 17 degC (water Rvb = 3.42%); type: functional
[4] = test system: Penicillium digitatum; assay: Fungicidal activity against Penicillium digitatum infected Valenica oranges assessed as fruit weight loss at 600 mg/L treated for 1 min at 20 degC postharvest at 20 hr after fungal conidial inoculation measured after 7 days of storage at 17 degC (water Rvb = 3.13%); type: functional
[5] = test system: Penicillium digitatum; assay: Fungicidal activity against TBZ-sensitive Penicillium digitatum infected Nova mandarins assessed as postharvest green mold incidence at 400 mg/L treated for 1 min at 40 degC at 20 hr after fungal conidial inoculation measured after 5 days of storage at 20 degC (water Rvb = 100%); type: functional
Method in brief: (§1)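 Fruit were surface-disinfected in 1 g/L hypochlorite for 30 s, rinsed, dried, then wounded twice equatorially (2 mm × 2 mm rod). Inoculation was a 1 min dip in P. digitatum conidia, 1 × 10^5 conidia/mL final. Fruit were held 20 h at 20 °C and 90% RH, dipped 1 min (SBC wt/vol), and air-dried. Storage was 20 °C, 90% RH. Decay incidence (% fruit with lesions) was scored at 5 d for mandarins and 7 d for oranges. Three replicates of 40 fruit were used; arcsin-transformed data were compared by LSD, p ≤ 0.05.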

[6] = test system: Penicillium digitatum; assay: (§2) Fungicidal activity against TBZ-sensitive Penicillium digitatum infected Nova mandarins assessed as postharvest green mold incidence at 600 mg/L treated for 1 min at 20 degC at 20 hr after fungal conidial inoculation measured after 5 days of storage at 20 degC in presence of 1% SBC (water Rvb = 96.7%); type: functional; method in brief: as §1
[7] = test system: Fruit; assay: Drug residues in Citrus sinensis cvs. Valencia late (Valencia oranges) at 600 mg/L treated for 1 min at 20 degC postharvest measured after 20 days of storage at 17 degC in presence of 0.5% SBC by GC analysis; type: ADME
Method in brief: (§3)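 'Valencia' oranges were dipped 1 min in TBZ at 600 mg/L (20 °C, ±0.5, 1 or 2% wt/vol SBC), 400 mg/L (40 °C, ±SBC) or 200 mg/L (50 °C, alone), then air-dried. They were sampled at 0, 10 and 20 days at 17 °C. Peel of five fruit was frozen, and 5 g of homogenate was extracted with ethyl acetate/hexane (1/1) plus NaCl. The extract was dried under N2, taken up in acetone and analysed by GC. Results are mg/kg on a whole-fruit basis.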

[8] = test system: Fruit; assay: Drug residues in Citrus sinensis cvs. Valencia late (Valencia oranges) at 600 mg/L treated for 1 min at 20 degC postharvest measured after 20 days of storage at 17 degC by GC analysis; type: ADME; method in brief: as §3
[9] = test system: Penicillium digitatum; assay: Fungicidal activity against Penicillium digitatum infected Valenica oranges assessed as fruit weight loss at 400 mg/L treated for 1 min at 40 degC postharvest at 20 hr after fungal conidial inoculation measured after 21 days of storage at 17 degC in presence of 0.5% SBC (water Rvb = 11.43%); type: functional
[10] = test system: Fruit; assay: Total drug residues in Citrus sinensis cvs. Salustiana (Salustiana oranges) fruit at 600 mg/L treated for 1 min at 20 degC postharvest measured after overnight incubation at 17 degC in presence of 2% SBC by GC analysis; type: ADME
Method in brief: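 'Salustiana' oranges were water-washed, dried, dipped, then dried overnight at 17 °C in the dark. Unextracted fruit were used for total residues. Peel from five oranges was frozen at -18 °C. 5 g homogenized peel was extracted with 10 mL ethyl acetate/hexane (1/1) plus 2 g NaCl, shaken 30 min, then 1 mL of organic layer was dried under N2, redissolved in acetone, and run by GC without cleanup. Results are on a whole-fruit basis.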

[11] = test system: Fruit; assay: Drug residues in Citrus sinensis cvs. Valencia late (Valencia oranges) at 600 mg/L treated for 1 min at 20 degC postharvest measured after 10 days of storage at 17 degC by GC analysis; type: ADME; method in brief: as §3
[12] = test system: Fruit; assay: Drug residues in Citrus sinensis cvs. Valencia late (Valencia oranges) at 600 mg/L treated for 1 min at 20 degC postharvest measured immediately post-drug treatment in presence of 0.5% SBC by GC analysis; type: ADME; method in brief: as §3
[13] = test system: Penicillium digitatum; assay: as §2, with “Valencia oranges” for “Nova mandarins”, “7” for “5”, “0.5%” for “1%”, “64.2%)” for “96.7%)”; type: functional; method in brief: as §1
[14] = test system: Penicillium digitatum; assay: as §2, with “TBZ-resistant” for “TBZ-sensitive”, “83.3%)” for “96.7%)”; type: functional
[15] = test system: Cuticular wax; assay: Drug residues in Citrus sinensis cvs. Salustiana (Salustiana oranges) cuticular wax at 600 mg/L treated for 1 min at 50 degC postharvest measured after overnight incubation at 17 degC by GC analysis; type: ADME
Method in brief: (§4)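 'Salustiana' oranges were washed with water and air-dried. They were dipped 1 or 3 min in TBZ 600 mg/L at 20 or 50 °C, or 1 min in TBZ 600 mg/L plus 2% SBC at 20 °C, then dried overnight at 17 °C in the dark. Surface residue was taken by water extraction and wax residue by chloroform extraction. Inner residue was measured in fruit after both extractions. Extracts were dried under N2, taken up in acetone and analysed by GC. Values are mg/kg on a whole-fruit basis.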

[16] = test system: Cuticular wax; assay: Drug residues in Citrus sinensis cvs. Salustiana (Salustiana oranges) cuticular wax at 600 mg/L treated for 3 min at 20 degC postharvest measured after overnight incubation at 17 degC by GC analysis; type: ADME; settings: 0.05 h; method in brief: as §4
[17] = test system: Cuticular wax; assay: Drug residues in Citrus sinensis cvs. Salustiana (Salustiana oranges) cuticular wax at 600 mg/L treated for 1 min at 20 degC postharvest measured after overnight incubation at 17 degC by GC analysis; type: ADME; method in brief: as §4
[18] = test system: Fruit surface; assay: Drug residues on Citrus sinensis cvs. Salustiana (Salustiana oranges) fruit surface at 600 mg/L treated for 3 min at 50 degC postharvest measured after overnight incubation at 17 degC by GC analysis; type: ADME; settings: 0.05 h; method in brief: as §4
[19] = test system: Fruit surface; assay: Drug residues on Citrus sinensis cvs. Salustiana (Salustiana oranges) fruit surface at 600 mg/L treated for 1 min at 50 degC postharvest measured after overnight incubation at 17 degC by GC analysis; type: ADME; method in brief: as §4
[20] = test system: Fruit; assay: Drug residues in Citrus sinensis cvs. Valencia late (Valencia oranges) at 200 mg/L treated for 1 min at 50 degC postharvest measured after 20 days of storage at 17 degC by GC analysis; type: ADME; method in brief: as §3
[21] = test system: Fruit; assay: Drug residues in Citrus sinensis cvs. Valencia late (Valencia oranges) at 400 mg/L treated for 1 min at 40 degC postharvest measured after 20 days of storage at 17 degC in presence of 1% SBC by GC analysis; type: ADME; method in brief: as §3

c1ccc2[nH]c(-c3cscn3)nc2c1 [THIABENDAZOLE]
Activity [1]: 12.35%
Activity [2]: 9.38%
Activity [3]: 3.22%
Activity [4]: 3.59%
Activity [5]: 1.7%
Activity [6]: 3.3%
Drug uptake [7]: 1.31 mg/kg
Drug uptake [8]: 1.54 mg/kg
Activity [9]: 12.23%
Drug uptake [10]: 0.91 mg/kg
Drug uptake [11]: 1.57 mg/kg
Drug uptake [12]: 1.25 mg/kg
Activity [13]: 18.3%
Activity [14]: 65%
Drug uptake [15]: 0.54 mg/kg
Drug uptake [16]: 0.11 mg/kg
Drug uptake [17]: 0.17 mg/kg
Drug uptake [18]: 0.69 mg/kg
Drug uptake [19]: 0.66 mg/kg
Drug uptake [20]: 0.38 mg/kg
Drug uptake [21]: 0.71 mg/kg
